Columns and labels:
Type in all cases: functional
K562 = assay: Growth inhibition of human K562 cells at 10 uM incubated for 48 hrs by sulforhodamine B assay relative to control; conditions: K562, 48 h, read-out: GI
How it was run: (§1)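 Single-dose screen at 10 μM final: cells in RPMI 1640, 5% FBS, 2 mM L-glutamine, plated 5,000–40,000/well, preincubated 24 h at 37°C, 5% CO2; drug 48 h; adherent cells fixed with 10% TCA, suspension cells with 16% TCA; SRB stain, absorbance 515 nm; percentage growth versus untreated control, with time-zero plates.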

EKVX = assay: Growth inhibition of human EKVX cells at 10 uM incubated for 48 hrs by sulforhodamine B assay relative to control; conditions: read-out: GI; how it was run: as §1
HOP-62 = assay: Growth inhibition of human HOP62 cells at 10 uM incubated for 48 hrs by sulforhodamine B assay relative to control; conditions: HOP-62, 48 h, read-out: GI; how it was run: as §1
HOP-92 = assay: Growth inhibition of human HOP92 cells at 10 uM incubated for 48 hrs by sulforhodamine B assay relative to control; conditions: HOP-92, 48 h, read-out: GI; how it was run: as §1
NCI-H226 = assay: Growth inhibition of human NCI-H226 cells at 10 uM incubated for 48 hrs by sulforhodamine B assay relative to control; conditions: NCI-H226, 48 h, read-out: GI; how it was run: as §1
NCI-H23 = assay: Growth inhibition of human NCI-H23 cells at 10 uM incubated for 48 hrs by sulforhodamine B assay relative to control; conditions: NCI-H23, 48 h, read-out: GI; how it was run: as §1
NCI-H322M = assay: Growth inhibition of human NCI-H322M cells at 10 uM incubated for 48 hrs by sulforhodamine B assay relative to control; conditions: read-out: GI; how it was run: as §1
NCI-H460 = assay: Growth inhibition of human NCI-H460 cells at 10 uM incubated for 48 hrs by sulforhodamine B assay relative to control; conditions: NCI-H460, 48 h, read-out: GI; how it was run: as §1
COLO 205 = assay: Growth inhibition of human COLO205 cells at 10 uM incubated for 48 hrs by sulforhodamine B assay relative to control; conditions: COLO 205, 48 h, read-out: GI; how it was run: as §1
HCC 2998 = assay: Growth inhibition of human HCC2998 cells at 10 uM incubated for 48 hrs by sulforhodamine B assay relative to control; conditions: HCC 2998, 48 h, read-out: GI; how it was run: as §1
KM12 = assay: Growth inhibition of human KM12 cells at 10 uM incubated for 48 hrs by sulforhodamine B assay relative to control; conditions: KM12, 48 h, read-out: GI; how it was run: as §1
SW-620 = assay: Growth inhibition of human SW620 cells at 10 uM incubated for 48 hrs by sulforhodamine B assay relative to control; conditions: SW-620, 48 h, read-out: GI
How it was run: (§2)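 NCI single-dose screen: cells grown in RPMI 1640 with 5% FBS and 2 mM L-glutamine, plated at 5,000–40,000 cells/well and preincubated 24 h at 37 °C, 5% CO2. Compounds taken from DMSO stock and tested at final 10 µM for 48 h. Cells fixed with TCA, stained with 0.4% SRB, absorbance read at 515 nm. Percentage growth calculated against untreated controls; controls held DMSO at the same dilution.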

SF-268 = assay: Growth inhibition of human SF268 cells at 10 uM incubated for 48 hrs by sulforhodamine B assay relative to control; conditions: SF-268, 48 h, read-out: GI; how it was run: as §2
SF-295 = assay: Growth inhibition of human SF295 cells at 10 uM incubated for 48 hrs by sulforhodamine B assay relative to control; conditions: SF-295, 48 h, read-out: GI; how it was run: as §2
U-251 = assay: Growth inhibition of human U251 cells at 10 uM incubated for 48 hrs by sulforhodamine B assay relative to control; conditions: U-251, 48 h, read-out: GI; how it was run: as §2
Malme-3M = assay: Growth inhibition of human MALME-3M cells at 10 uM incubated for 48 hrs by sulforhodamine B assay relative to control; conditions: read-out: GI; how it was run: as §1
M14 = assay: Growth inhibition of human M14 cells at 10 uM incubated for 48 hrs by sulforhodamine B assay relative to control; conditions: M14, 48 h, read-out: GI; how it was run: as §1
SK-MEL-28 = assay: Growth inhibition of human SK-MEL-28 cells at 10 uM incubated for 48 hrs by sulforhodamine B assay relative to control; conditions: SK-MEL-28, 48 h, read-out: GI; how it was run: as §2
SK-MEL-5 = assay: Growth inhibition of human SK-MEL-5 cells at 10 uM incubated for 48 hrs by sulforhodamine B assay relative to control; conditions: SK-MEL-5, 48 h, read-out: GI; how it was run: as §2
UACC-62 = assay: Growth inhibition of human UACC62 cells at 10 uM incubated for 48 hrs by sulforhodamine B assay relative to control; conditions: UACC-62, 48 h, read-out: GI; how it was run: as §2
OVCAR-3 = assay: Growth inhibition of human OVCAR3 cells at 10 uM incubated for 48 hrs by sulforhodamine B assay relative to control; conditions: OVCAR-3, 48 h, read-out: GI; how it was run: as §1
OVCAR-4 = assay: Growth inhibition of human OVCAR4 cells at 10 uM incubated for 48 hrs by sulforhodamine B assay relative to control; conditions: OVCAR-4, 48 h, read-out: GI; how it was run: as §1
OVCAR-5 = assay: Growth inhibition of human OVCAR5 cells at 10 uM incubated for 48 hrs by sulforhodamine B assay relative to control; conditions: OVCAR-5, 48 h, read-out: GI; how it was run: as §1
SK-OV-3 = assay: Growth inhibition of human SKOV3 cells at 10 uM incubated for 48 hrs by sulforhodamine B assay relative to control; conditions: SK-OV-3, 48 h, read-out: GI; how it was run: as §2
A498 = assay: Growth inhibition of human A498 cells at 10 uM incubated for 48 hrs by sulforhodamine B assay relative to control; conditions: A498, 48 h, read-out: GI; how it was run: as §1
RXF 393 = assay: Growth inhibition of human RXF393 cells at 10 uM incubated for 48 hrs by sulforhodamine B assay relative to control; conditions: RXF 393, 48 h, read-out: GI; how it was run: as §1
SN12C = assay: Growth inhibition of human SN12C cells at 10 uM incubated for 48 hrs by sulforhodamine B assay relative to control; conditions: read-out: GI; how it was run: as §2
PC-3 = assay: Growth inhibition of human PC3 cells at 10 uM incubated for 48 hrs by sulforhodamine B assay relative to control; conditions: PC-3, 48 h, read-out: GI; how it was run: as §1
MCF7 = assay: Growth inhibition of human MCF7 cells at 10 uM incubated for 48 hrs by sulforhodamine B assay relative to control; conditions: MCF7, 48 h, read-out: GI; how it was run: as §1
MDA-MB-231 = assay: Growth inhibition of human MDA-MB-231 cells at 10 uM incubated for 48 hrs by sulforhodamine B assay relative to control; conditions: MDA-MB-231, 48 h, read-out: GI; how it was run: as §1
BT-549 = assay: Growth inhibition of human BT549 cells at 10 uM incubated for 48 hrs by sulforhodamine B assay relative to control; conditions: BT-549, 48 h, read-out: GI; how it was run: as §1
T47D = assay: Growth inhibition of human T47D cells at 10 uM incubated for 48 hrs by sulforhodamine B assay relative to control; conditions: read-out: GI; how it was run: as §2

| Structure (SMILES) | inhibition of growth at 10 µM (K562) [%] | inhibition of growth at 10 µM (EKVX) [%] | inhibition of growth at 10 µM (HOP-62) [%] | inhibition of growth at 10 µM (HOP-92) [%] | inhibition of growth at 10 µM (NCI-H226) [%] | inhibition of growth at 10 µM (NCI-H23) [%] | inhibition of growth at 10 µM (NCI-H322M) [%] | inhibition of growth at 10 µM (NCI-H460) [%] | inhibition of growth at 10 µM (COLO 205) [%] | inhibition of growth at 10 µM (HCC 2998) [%] | inhibition of growth at 10 µM (KM12) [%] | inhibition of growth at 10 µM (SW-620) [%] | inhibition of growth at 10 µM (SF-268) [%] | inhibition of growth at 10 µM (SF-295) [%] | inhibition of growth at 10 µM (U-251) [%] | inhibition of growth at 10 µM (Malme-3M) [%] | inhibition of growth at 10 µM (M14) [%] | inhibition of growth at 10 µM (SK-MEL-28) [%] | inhibition of growth at 10 µM (SK-MEL-5) [%] | inhibition of growth at 10 µM (UACC-62) [%] | other results |
| --- | --- | --- | --- | --- | --- | --- | --- | --- | --- | --- | --- | --- | --- | --- | --- | --- | --- | --- | --- | --- | --- |
| CCOC(=O)C1=C(C)NC(SCc2nnc(-c3ccc(Cl)cc3)o2)=NC1c1ccccc1 (stereo unspecified) | 25.2 | 14.8 | 27.8 | 40.1 | 11.4 | < 10 | < 10 | < 10 | 10.4 | < 10 | 10.3 | < 10 | < 10 | 23.4 | 21.2 | < 10 | 19.5 | < 10 | < 10 | 34.9 | inhibition of growth at 10 µM (OVCAR-3): < 10%; inhibition of growth at 10 µM (OVCAR-4): < 10%; inhibition of growth at 10 µM (OVCAR-5): < 10%; inhibition of growth at 10 µM (SK-OV-3): 25.6%; inhibition of growth at 10 µM (A498): < 10%; inhibition of growth at 10 µM (RXF 393): < 10%; inhibition of growth at 10 µM (SN12C): 14.8%; inhibition of growth at 10 µM (PC-3): 42.2%; inhibition of growth at 10 µM (MCF7): 18.2%; inhibition of growth at 10 µM (MDA-MB-231): < 10%; inhibition of growth at 10 µM (BT-549): 42.7%; inhibition of growth at 10 µM (T47D): 53.8% |
| CCOC(=O)C1=C(C)NC(SCc2nnc(-c3ccc(Cl)cc3)o2)=NC1c1ccc(OC)cc1 (stereo unspecified) | < 10 | < 10 | < 10 | 17.6 | 11.8 | < 10 | < 10 | < 10 | < 10 | < 10 | < 10 | < 10 | < 10 | < 10 | 10.1 | < 10 | < 10 | < 10 | < 10 | 15.3 | inhibition of growth at 10 µM (OVCAR-3): < 10%; inhibition of growth at 10 µM (OVCAR-4): < 10%; inhibition of growth at 10 µM (OVCAR-5): < 10%; inhibition of growth at 10 µM (SK-OV-3): < 10%; inhibition of growth at 10 µM (A498): < 10%; inhibition of growth at 10 µM (RXF 393): < 10%; inhibition of growth at 10 µM (SN12C): < 10%; inhibition of growth at 10 µM (PC-3): 17.9%; inhibition of growth at 10 µM (MCF7): < 10%; inhibition of growth at 10 µM (MDA-MB-231): 10.2%; inhibition of growth at 10 µM (BT-549): 16.9%; inhibition of growth at 10 µM (T47D): 15.2% |
| CCOC(=O)C1=C(C)NC(SCc2nnc(-c3ccc(Cl)cc3)o2)=NC1c1ccc(F)cc1 (stereo unspecified) | 14.4 | < 10 | < 10 | 27.8 | 10.6 | < 10 | < 10 | < 10 | < 10 | < 10 | < 10 | < 10 | < 10 | < 10 | 10.1 | < 10 | < 10 | < 10 | 12.5 | 10.7 | inhibition of growth at 10 µM (OVCAR-3): < 10%; inhibition of growth at 10 µM (OVCAR-4): < 10%; inhibition of growth at 10 µM (OVCAR-5): < 10%; inhibition of growth at 10 µM (SK-OV-3): < 10%; inhibition of growth at 10 µM (A498): 12.3%; inhibition of growth at 10 µM (RXF 393): < 10%; inhibition of growth at 10 µM (SN12C): < 10%; inhibition of growth at 10 µM (PC-3): 23.4%; inhibition of growth at 10 µM (MCF7): 13.3%; inhibition of growth at 10 µM (MDA-MB-231): < 10%; inhibition of growth at 10 µM (BT-549): < 10%; inhibition of growth at 10 µM (T47D): 27.1% |

— ChEMBL document CHEMBL4190234, “Design, synthesis and anticancer activity of new monastrol analogues bearing 1,3,4-oxadiazole moiety” (Eur J Med Chem, 2017)
